Laboratory results as given in ChEMBL document CHEMBL1141588, “Pyrrolo[2,3-a]carbazoles as potential cyclin dependent kinase 1 (CDK1) Inhibitors. Synthesis, biological evaluation, and binding mode through docking simulations” (J Med Chem, 2008).
Blank lines part the entries; values can stand above or below the molecule they belong to. The source made the active and inactive calls. The rule behind the calls is not given here.

Assays:
[1] = target: Cyclin-dependent kinase 1/cyclin B1 (Homo sapiens, UniProt P06493); assay: Inhibition of CDK1/cyclin B by MESACUP assay; type: protein-complex assay
Sequence of Cyclin-dependent kinase 1/cyclin B1 (P06493 whole entry): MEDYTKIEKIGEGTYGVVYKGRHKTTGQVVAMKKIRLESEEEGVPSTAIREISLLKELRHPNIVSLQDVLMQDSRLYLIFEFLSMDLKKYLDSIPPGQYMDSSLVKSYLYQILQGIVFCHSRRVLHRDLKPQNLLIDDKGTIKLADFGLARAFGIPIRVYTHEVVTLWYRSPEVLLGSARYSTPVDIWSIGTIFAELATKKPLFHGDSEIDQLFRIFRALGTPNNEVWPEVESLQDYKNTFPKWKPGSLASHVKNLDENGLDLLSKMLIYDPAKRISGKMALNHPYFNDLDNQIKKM
Sequence of Cyclin-dependent kinase 1/cyclin B1 (P14635 whole entry, further chain): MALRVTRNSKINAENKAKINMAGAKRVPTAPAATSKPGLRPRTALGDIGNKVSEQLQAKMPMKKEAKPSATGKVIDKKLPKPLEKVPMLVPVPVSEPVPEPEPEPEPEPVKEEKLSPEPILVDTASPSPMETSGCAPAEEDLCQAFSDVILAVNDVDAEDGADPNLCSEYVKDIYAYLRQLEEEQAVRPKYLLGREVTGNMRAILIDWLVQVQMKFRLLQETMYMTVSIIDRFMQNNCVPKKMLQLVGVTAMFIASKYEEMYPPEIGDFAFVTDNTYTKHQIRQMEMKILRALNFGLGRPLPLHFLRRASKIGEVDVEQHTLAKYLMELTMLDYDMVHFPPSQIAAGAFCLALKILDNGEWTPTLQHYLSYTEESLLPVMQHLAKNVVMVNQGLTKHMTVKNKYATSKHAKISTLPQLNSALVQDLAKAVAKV

[2] = target: T1, Cyclin-dependent kinase 1/cyclin B1 (Homo sapiens) (UniProt P06493+P14635); assay: Inhibition of CDK1/cyclin B at 30 uM; type: protein-complex assay
T1 sequence (P06493 whole entry, looked up): as the sequence (P06493 whole entry) above
T1 sequence (P14635 whole entry, looked up): as the sequence (P14635 whole entry, further chain) above

[3] = target: T1, Cyclin-dependent kinase 1/cyclin B1 (Homo sapiens); assay: Inhibition of CDK1/cyclin B at 100 uM; type: protein-complex assay
Method in brief: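 CDK1/cyclin B complex activity measured in vitro with the MESACUP cdc2 kinase assay kit. Compounds were tested at 100 µM. Activity was expressed as % CDK1 activity relative to untreated control samples, as mean ± SEM, with statistical comparison against control (P < 0.05, P < 0.001).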

[4] = Inhibition of CDK1/cyclin A at 50 uM
[5] = Inhibition of CDK1/cyclin E at 50 uM
[6] = target: Epidermal growth factor receptor (Homo sapiens) (UniProt P00533); assay: Inhibition of EGFR upto 50 uM
[7] = Inhibition of IGFR upto 50 uM
[8] = Inhibition of FGFR upto 50 uM
[9] = target: Vascular endothelial growth factor receptor 2 (Homo sapiens) (UniProt P35968); assay: Inhibition of KDR upto 50 uM
Sequence of Vascular endothelial growth factor receptor 2 (Homo sapiens) (P35968 whole entry): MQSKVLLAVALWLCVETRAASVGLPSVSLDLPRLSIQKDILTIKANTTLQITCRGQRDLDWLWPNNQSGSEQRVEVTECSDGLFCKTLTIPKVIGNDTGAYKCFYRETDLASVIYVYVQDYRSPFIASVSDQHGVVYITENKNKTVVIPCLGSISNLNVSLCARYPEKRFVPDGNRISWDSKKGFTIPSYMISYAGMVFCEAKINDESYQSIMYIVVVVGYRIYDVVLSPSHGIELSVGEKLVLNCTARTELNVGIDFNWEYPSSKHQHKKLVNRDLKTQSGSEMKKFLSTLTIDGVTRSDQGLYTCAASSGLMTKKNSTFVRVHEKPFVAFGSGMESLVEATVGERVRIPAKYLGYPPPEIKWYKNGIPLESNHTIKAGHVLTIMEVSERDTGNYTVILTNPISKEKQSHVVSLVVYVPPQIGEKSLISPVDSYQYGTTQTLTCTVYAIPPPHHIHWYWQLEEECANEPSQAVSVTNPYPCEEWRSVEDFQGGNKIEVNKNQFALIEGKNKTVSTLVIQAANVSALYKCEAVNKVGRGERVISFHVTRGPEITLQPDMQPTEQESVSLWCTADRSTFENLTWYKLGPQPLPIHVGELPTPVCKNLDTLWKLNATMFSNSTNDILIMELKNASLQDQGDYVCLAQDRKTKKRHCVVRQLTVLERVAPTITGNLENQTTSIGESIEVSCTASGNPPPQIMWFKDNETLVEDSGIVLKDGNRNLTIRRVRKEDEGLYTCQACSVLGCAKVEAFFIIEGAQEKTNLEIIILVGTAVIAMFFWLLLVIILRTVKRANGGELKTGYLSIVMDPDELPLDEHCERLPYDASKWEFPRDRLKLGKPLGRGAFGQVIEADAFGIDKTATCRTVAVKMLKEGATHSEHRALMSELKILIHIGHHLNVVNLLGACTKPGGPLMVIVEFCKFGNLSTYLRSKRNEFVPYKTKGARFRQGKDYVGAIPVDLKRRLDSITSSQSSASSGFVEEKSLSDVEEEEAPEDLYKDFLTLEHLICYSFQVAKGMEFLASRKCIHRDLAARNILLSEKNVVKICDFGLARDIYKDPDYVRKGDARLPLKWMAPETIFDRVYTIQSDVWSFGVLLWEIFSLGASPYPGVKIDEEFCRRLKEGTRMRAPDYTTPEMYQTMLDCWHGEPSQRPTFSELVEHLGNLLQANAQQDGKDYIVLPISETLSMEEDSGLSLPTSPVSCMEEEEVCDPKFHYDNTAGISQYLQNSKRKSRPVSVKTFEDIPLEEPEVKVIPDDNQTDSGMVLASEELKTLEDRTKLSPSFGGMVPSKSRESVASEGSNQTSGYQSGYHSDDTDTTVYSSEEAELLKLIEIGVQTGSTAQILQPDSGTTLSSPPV

[10] = target: Vascular endothelial growth factor receptor 3 (Homo sapiens) (UniProt P35916); assay: Inhibition of Flt4 upto 50 uM
Sequence of Vascular endothelial growth factor receptor 3 (Homo sapiens) (P35916 whole entry): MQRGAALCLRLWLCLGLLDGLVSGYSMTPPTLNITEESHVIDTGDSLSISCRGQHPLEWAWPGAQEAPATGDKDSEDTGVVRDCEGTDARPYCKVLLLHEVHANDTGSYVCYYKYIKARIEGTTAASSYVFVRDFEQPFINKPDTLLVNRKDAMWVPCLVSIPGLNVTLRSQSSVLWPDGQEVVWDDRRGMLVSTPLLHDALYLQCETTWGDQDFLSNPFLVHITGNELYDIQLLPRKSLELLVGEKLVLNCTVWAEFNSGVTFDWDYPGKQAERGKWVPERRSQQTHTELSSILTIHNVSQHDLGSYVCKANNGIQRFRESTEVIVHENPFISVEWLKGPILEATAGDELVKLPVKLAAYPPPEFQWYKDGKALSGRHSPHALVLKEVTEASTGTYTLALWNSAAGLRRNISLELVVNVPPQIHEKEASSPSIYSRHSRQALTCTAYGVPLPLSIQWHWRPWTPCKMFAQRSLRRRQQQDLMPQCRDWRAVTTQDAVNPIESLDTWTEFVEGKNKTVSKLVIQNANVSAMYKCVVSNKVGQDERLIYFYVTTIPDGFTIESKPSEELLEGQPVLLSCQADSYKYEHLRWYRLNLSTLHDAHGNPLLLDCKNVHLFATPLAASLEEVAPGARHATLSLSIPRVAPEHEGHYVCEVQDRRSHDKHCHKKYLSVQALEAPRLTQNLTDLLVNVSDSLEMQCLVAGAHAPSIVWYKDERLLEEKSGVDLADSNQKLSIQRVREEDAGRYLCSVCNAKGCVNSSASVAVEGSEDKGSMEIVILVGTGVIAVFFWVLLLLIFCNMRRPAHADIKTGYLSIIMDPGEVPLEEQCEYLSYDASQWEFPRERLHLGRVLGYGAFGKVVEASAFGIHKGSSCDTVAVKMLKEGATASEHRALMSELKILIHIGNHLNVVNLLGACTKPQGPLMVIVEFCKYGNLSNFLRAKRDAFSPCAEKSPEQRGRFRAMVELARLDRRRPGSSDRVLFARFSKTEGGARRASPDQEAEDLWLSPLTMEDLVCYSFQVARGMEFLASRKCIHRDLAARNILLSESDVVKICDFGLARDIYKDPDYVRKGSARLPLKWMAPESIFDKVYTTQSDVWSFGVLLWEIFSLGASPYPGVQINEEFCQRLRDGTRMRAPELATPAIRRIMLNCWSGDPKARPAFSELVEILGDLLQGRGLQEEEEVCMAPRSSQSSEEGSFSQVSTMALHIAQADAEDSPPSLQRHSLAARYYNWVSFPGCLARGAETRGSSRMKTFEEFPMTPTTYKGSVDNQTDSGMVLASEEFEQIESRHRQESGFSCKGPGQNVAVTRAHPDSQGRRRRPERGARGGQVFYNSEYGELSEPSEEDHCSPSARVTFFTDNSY

[11] = target: Angiopoietin-1 receptor (Homo sapiens) (UniProt Q02763); assay: Inhibition of Tie2 upto 50 uM
Sequence of Angiopoietin-1 receptor (Homo sapiens) (Q02763 whole entry): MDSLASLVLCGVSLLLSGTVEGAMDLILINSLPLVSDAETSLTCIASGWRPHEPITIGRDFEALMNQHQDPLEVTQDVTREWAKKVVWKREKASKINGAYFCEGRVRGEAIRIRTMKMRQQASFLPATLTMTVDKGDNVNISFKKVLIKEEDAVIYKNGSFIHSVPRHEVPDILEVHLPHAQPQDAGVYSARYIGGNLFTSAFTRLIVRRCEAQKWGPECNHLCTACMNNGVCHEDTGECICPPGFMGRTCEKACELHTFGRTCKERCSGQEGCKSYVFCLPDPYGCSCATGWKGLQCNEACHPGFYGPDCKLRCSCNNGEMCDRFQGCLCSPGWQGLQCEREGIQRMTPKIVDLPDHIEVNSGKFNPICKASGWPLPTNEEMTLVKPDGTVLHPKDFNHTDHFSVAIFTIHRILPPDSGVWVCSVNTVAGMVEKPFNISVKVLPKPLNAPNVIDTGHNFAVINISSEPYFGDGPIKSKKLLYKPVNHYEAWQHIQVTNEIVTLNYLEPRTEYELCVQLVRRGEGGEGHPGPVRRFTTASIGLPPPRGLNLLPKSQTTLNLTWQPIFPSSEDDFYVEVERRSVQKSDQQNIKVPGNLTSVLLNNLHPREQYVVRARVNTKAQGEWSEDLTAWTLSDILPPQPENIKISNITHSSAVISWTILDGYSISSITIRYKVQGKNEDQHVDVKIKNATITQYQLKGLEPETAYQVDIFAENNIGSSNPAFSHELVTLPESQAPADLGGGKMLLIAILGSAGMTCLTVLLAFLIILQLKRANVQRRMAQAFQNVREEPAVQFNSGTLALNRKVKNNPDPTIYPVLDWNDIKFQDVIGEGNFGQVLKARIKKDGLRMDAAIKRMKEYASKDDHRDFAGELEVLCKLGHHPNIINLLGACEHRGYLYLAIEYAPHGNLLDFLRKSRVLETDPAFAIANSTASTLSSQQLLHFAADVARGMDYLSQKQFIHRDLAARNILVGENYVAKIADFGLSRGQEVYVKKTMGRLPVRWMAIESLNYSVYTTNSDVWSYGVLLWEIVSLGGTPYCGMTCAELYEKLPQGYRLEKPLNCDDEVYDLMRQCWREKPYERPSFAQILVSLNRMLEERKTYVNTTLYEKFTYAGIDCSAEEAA

Structure (SMILES): CCOC(=O)c1cc2ccc3c([nH]c4cccc(Cl)c43)c2[nH]1
IC50 [1]: > 100 µM

Structure (SMILES): CCOC(=O)c1cc2ccc3c4cc(OC)ccc4[nH]c3c2[nH]1
IC50 [1]: > 100 µM

Structure (SMILES): CCOC(=O)c1cc2ccc3c4cccc(Cl)c4[nH]c3c2[nH]1
IC50 [1]: 15 µM
inhibition [2]: 50%
inhibition [3]: 90%
Activity [4]: inactive
Activity [5]: inactive
Activity [6]: inactive
Activity [7]: inactive
Activity [8]: inactive
Activity [9]: inactive
Activity [10]: inactive
Activity [11]: inactive

The next lines start with the values.

IC50 [1]: > 100 µM
Structure (SMILES): CCOC(=O)c1cc2ccc3c4cc(Cl)ccc4[nH]c3c2[nH]1

IC50 [1]: > 100 µM
Structure (SMILES): CCOC(=O)c1cc2ccc3c4ccccc4[nH]c3c2[nH]1

IC50 [1]: > 100 µM
Structure (SMILES): CCOC(=O)c1cc2ccc3c4cc(C)ccc4[nH]c3c2[nH]1

IC50 [1]: > 100 µM
Structure (SMILES): CCOC(=O)c1cc2ccc3c4ccc(Cl)cc4[nH]c3c2[nH]1
